Results reported in ChEMBL document CHEMBL1124606, “Benzo- and pyrido-1,4-oxazepin-5-ones and -thiones: synthesis and structure-activity relationships of a new series of H1 antihistamines” (1989).

What was measured:
Felis catus [1] = assay: The compound dose required for 50% block of H1 histamine activity, when administarted intra venously in cats; assay type: functional
In short: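 Cats given test compound iv (0.001-20 mg/kg), with blood pressure recorded continuously. Histamine 0.5 μg/kg iv was given to induce hypotension, before and 5, 10 and 20 min after each dose. The antihistaminic dose was the one inhibiting the histamine response by >50%. Values are mean ± SD over the number of experiments per compound.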

Felis catus [2] = assay: The compound dose required to elicit marked cortical slowing and spindling, when administarted intra venously in cats; assay type: functional
In short: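 Cats given test compound iv (0.001-20 mg/kg), with spontaneous EEG inspected after each dose for cortical slowing, synchrony and spindle-type activity. The sedative dose was the one producing marked slowing and spindling (synchrony). Values are mean ± SD over the number of experiments per compound.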

Cavia porcellus [3] = species on record: Cavia porcellus; assay: Effective dose that protects guinea pigs against histamine induced lethality at 6 hours pretreatment time; assay type: functional
In short: (§1)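 Survival at 24 h after challenge was scored as protection. Groups of 5–10 animals per treatment; ED50 was calculated by the Litchfield–Wilcoxon method or by computer probit analysis.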

Cavia porcellus [4] = species on record: Cavia porcellus; assay: Effective dose that protects guinea pigs against histamine induced lethality, at 1 hour pretreatment time; assay type: functional; in short: as §1
[5] = target: Histamine H1 receptor (Cavia porcellus) (UniProt P31389); assay: Histamine induced lethality, at 60-min pretreatment time of 0.1 mg/kg p.o. in guinea pigs.; assay type: functional, organism-based; design: dose 0.1 mg/kg; conditions: at 0.1 mg/kg
Cavia porcellus [6] = assay: Histamine induced lethality, at 60-min pretreatment time when 0.3 mg/kg compound was administered perorally in guinea pigs; assay type: functional; conditions: route oral
Cavia porcellus [7] = assay: Histamine induced lethality, at 60-min pretreatment time when 1 mg/kg compound was administered perorally in guinea pigs; assay type: functional; conditions: route oral
Cavia porcellus [8] = assay: Histamine induced lethality, at 30-min pretreatment time when 1 mg/kg compound was administered perorally in guinea pigs; assay type: functional; conditions: route oral
Cavia porcellus [9] = assay: Histamine induced lethality, at 60-min pretreatment time when 0.1 mg/kg compound was administered perorally in guinea pigs; assay type: functional; conditions: route oral
Cavia porcellus [10] = assay: Histamine induced lethality, at 60-min pretreatment time when 3 mg/kg compound was administered perorally in guinea pigs; assay type: functional; conditions: route oral
Cavia porcellus [11] = assay: Histamine induced lethality, at 60-min pretreatment time when 30 mg/kg compound was administered perorally in guinea pigs; assay type: functional; conditions: route oral
Cavia porcellus [12] = assay: Histamine induced lethality, at 30-min pretreatment time when 1 mg/kg compound was administered intra peritoneally in guinea pigs; assay type: functional
Cavia porcellus [13] = assay: Histamine induced lethality, at 30-min pretreatment time when 30 mg/kg compound was administered intra peritoneally in guinea pigs; assay type: functional
[14] = target: Histamine H1 receptor (Cavia porcellus) (UniProt P31389); assay: Histamine induced lethality, at 30-min pretreatment time of 3 mg/kg i.p. in guinea pigs.; assay type: functional, organism-based; design: dose 3 mg/kg; conditions: at 3 mg/kg
Cavia porcellus [15] = assay: Histamine induced lethality, at 30-min pretreatment time when 3 mg/kg compound was administered intra peritoneally in guinea pigs; assay type: functional
Cavia porcellus [16] = assay: Histamine induced lethality, at 30-min pretreatment time when 0.3 mg/kg compound was administered intra peritoneally in guinea pigs; assay type: functional
Cavia porcellus [17] = assay: Histamine induced lethality, at 30-min pretreatment time when 30 mg/kg compound was administered intra peritoneallyn guinea pigs; assay type: functional

Chain of Histamine H1 receptor (Cavia porcellus) (P31389 whole entry): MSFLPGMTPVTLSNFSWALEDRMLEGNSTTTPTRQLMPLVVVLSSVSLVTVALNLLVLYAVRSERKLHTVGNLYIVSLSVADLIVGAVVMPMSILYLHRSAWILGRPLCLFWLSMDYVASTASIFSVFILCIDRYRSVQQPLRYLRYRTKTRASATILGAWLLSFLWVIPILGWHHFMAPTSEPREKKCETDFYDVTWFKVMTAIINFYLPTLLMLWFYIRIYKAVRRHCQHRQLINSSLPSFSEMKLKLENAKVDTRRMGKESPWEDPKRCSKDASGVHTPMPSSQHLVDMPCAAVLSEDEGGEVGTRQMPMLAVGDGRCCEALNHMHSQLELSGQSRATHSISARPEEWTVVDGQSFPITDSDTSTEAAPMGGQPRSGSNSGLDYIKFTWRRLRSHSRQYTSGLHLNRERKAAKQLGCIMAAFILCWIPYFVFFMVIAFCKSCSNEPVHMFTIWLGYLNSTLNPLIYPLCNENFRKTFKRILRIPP

| SMILES | Dose (Felis catus [1]) [mg/kg] | Dose (Felis catus [2]) [mg/kg] | ED50 (Cavia porcellus [3]) [mg/kg] | ED50 (Cavia porcellus [4]) [mg/kg] | Survival [5] [%] | survival at 30 mg/kg (Cavia porcellus [13]) [%] | Survival [14] [%] | further results |
| --- | --- | --- | --- | --- | --- | --- | --- | --- |
| CN1CC(CCN2CCC2)Oc2ncc(Cl)cc2C1=S (stereo not drawn) | 0.005 | >20 | 0.02 | 0.02 | 100 |  |  |  |
| CN(C)CCC1CN(C)C(=S)c2cccnc2O1 (stereo not drawn) [ROCASTINE] | 0.5 | >20 | 6 | 0.12 | 50 |  |  | survival at 0.3 mg/kg (Cavia porcellus [6]): 100% |
| CN(C)CCC1CN(C)C(=S)c2ccccc2O1 (stereo not drawn) |  | >20 |  |  |  |  |  | survival at 1 mg/kg (Cavia porcellus [7]): 0%; survival at 1 mg/kg (Cavia porcellus [8]): 50%; survival at 0.1 mg/kg (Cavia porcellus [9]): 100%; survival at 3 mg/kg (Cavia porcellus [10]): 0%; survival at 30 mg/kg (Cavia porcellus [11]): 100% |
| CN(C)CCC1CN(C)C(=S)c2cnccc2O1 (stereo not drawn) |  |  |  |  |  | 100 | 100 | survival at 1 mg/kg (Cavia porcellus [12]): 0% |
| CN(C)CCC(c1ccc(Br)cc1)c1ccccn1 (stereo not drawn) [BROMPHENIRAMINE] | 1.3 | 1.7 | 2.5 | 0.08 | 40 |  |  | survival at 0.3 mg/kg (Cavia porcellus [6]): 100% |
| CN(C)CCC1CN(C)C(=S)c2cccnc2S1 (stereo not drawn) |  |  |  |  |  | 100 |  | survival at 3 mg/kg (Cavia porcellus [15]): 0% |
| CN(C)CCC1CN(C)C(=O)c2cc3ccccc3nc2O1 (stereo not drawn) |  |  |  |  |  |  | 100 | survival at 1 mg/kg (Cavia porcellus [12]): 0% |
| CN1CC(CCN2CCC2)Oc2ncc(Cl)cc2C1=O (stereo not drawn) | 0.06 | >20 | 0.8 | 0.04 | 100 |  |  |  |
| CN(C)CCC1CN(C)C(=S)c2cc(Cl)cnc2O1 (stereo not drawn) | 0.5 | >20 | 0.6 | 0.04 | 100 |  |  |  |
| CN1CC(CCN2CCC2)Oc2ncccc2C1=O (stereo not drawn) | 0.6 | >20 | 6 | 0.13 | 67 |  |  | survival at 0.3 mg/kg (Cavia porcellus [6]): 100% |
| CN(C)CCC1CN(C)C(=S)c2cc3ccccc3cc2O1 (stereo not drawn) | 0.5 | >20 |  |  |  | 100 | 67 | survival at 0.3 mg/kg (Cavia porcellus [16]): 100% |
| CN(C)CCC1CN(C)C(=O)c2cnccc2O1 (stereo not drawn) |  |  |  |  |  | 100 | 67 | survival at 1 mg/kg (Cavia porcellus [12]): 33% |
| CN(C)CCC1CN(C)C(=S)c2ccc3ccccc3c2O1 (stereo not drawn) |  |  |  |  |  | 100 |  | survival at 3 mg/kg (Cavia porcellus [15]): 33% |
| CN(C)CCC1CN(C)C(=O)c2cccnc2S1 (stereo not drawn) |  |  |  |  |  |  | 0 | survival at 30 mg/kg (Cavia porcellus [17]): 67% |
